# This is a sample that favours compounds with a hit; in the whole collection about 3% have one here.
# GC-A act – GC-A (human) enzyme activation; AID 1671463; 370,000 tested, 0.14% active; activation, % at 10 µM; HEK293 GC-A cells, cGMP TR-FRET, EC30 ANP; 0% at EC30 ANP, 100% saturating ANP; in the data active = activation above about 40%
# JMJD2C inh – blocks human GASC-1 demethylase activity; Q9H3R0; GST-JMJD2C(1-420) H3K9me3 demethylation, DELFIA europium; inhibition, % at 2.35 µM; 330,000 tested, 0.069% active; AID 2099;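 active = more than half of a compound's replicate wells show inhibition beyond 50%, single wells judged on their own value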;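 also: signal counts dimethyl H3K9 product captured on neutravidin plate; 0% = median of DMSO wells and 100% = 0.3 times that DMSO median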
# Target sequence (Q9H3R0 1-420 limits assumed): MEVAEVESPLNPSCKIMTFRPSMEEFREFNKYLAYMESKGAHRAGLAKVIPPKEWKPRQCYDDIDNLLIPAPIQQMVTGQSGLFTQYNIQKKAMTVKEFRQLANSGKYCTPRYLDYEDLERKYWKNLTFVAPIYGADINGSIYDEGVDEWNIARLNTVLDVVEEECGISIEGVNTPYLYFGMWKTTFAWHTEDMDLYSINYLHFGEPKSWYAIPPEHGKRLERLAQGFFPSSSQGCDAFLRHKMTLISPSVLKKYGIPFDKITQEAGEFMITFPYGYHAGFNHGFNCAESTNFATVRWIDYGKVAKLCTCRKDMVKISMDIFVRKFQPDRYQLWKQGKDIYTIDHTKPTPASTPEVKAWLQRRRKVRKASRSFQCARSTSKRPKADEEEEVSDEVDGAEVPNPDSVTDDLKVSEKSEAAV
# GC-B act – GC-B (human) receptor activation; AID 1920062; P20594; activation, % at 10 µM; HEK293-GC-B cells, CNP EC30, cGMP TR-FRET; 0% at EC30 CNP, 100% saturating CNP; 370,000 tested, 0.11% active;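 active = activation at 10 µM reaching about 35% in either raw or pattern-adjusted values, limit read from the data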
# GRIN3A LBD mod – NR3A (human) ligand-binding domain modulation. NR3A LBD differential scanning fluorimetry, Tm shift; 0% = protein alone, 100% = glycine-bound protein. Tm shift relative to glycine control, % at 25 µM. 340,000 tested, 2.5% active. AID 1259313;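 active = melting temperature shift of at least 10% of the positive control shift, at one fixed dose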
# aDG glyco act – alpha-DG glycosylation activation | Pro5-aDG cells, alpha-DG glycosylation AlphaScreen (IIH6); 0% Pro5, 100% B10-LARGE cell signal | activation, % at 10 µM | 360,000 tested, 0.22% active;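 active = activation of at least 8% versus controls, or a plate z-score of at least 8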;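 also: Pro5 are CHO cells carrying HIG-tagged alpha-DG that lacks glycosylation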
# Hep lipid drop – hepatic lipid droplet formation modulation. AML12 mouse hepatocytes, oleate lipid droplets, BODIPY imaging. 240,000 tested, 0.4% active. AID 1656. inhibition, % at 6.5 µM;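 active = lipid droplet intensity inhibited by at least 50%, with more than 500 cells counted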
#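 System: AML12 hepatocytes (mouse). Probe or stimulus: oleic acid at 100 µM to induce lipid droplet formation. Times: overnight treatment with compound plus oleate. Detection: Image-based BODIPY and DAPI two-channel analysis. Evaluation: percent inhibition of filter-corrected integrated lipid droplet intensity per well.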
# * marks the source's active call; other numbers are inactive results; / = no result given.
SMILES,GC-A act,JMJD2C inh,GC-B act,GRIN3A LBD mod,aDG glyco act,Hep lipid drop
COc1ccccc1C(=O)NC1CCCCN(Cc2cccc(Cl)c2)C1=O (stereo not drawn),0,/,0,/,/,/
CC(C)CC(O)(CC(C)C)c1cn(C(=O)N(c2ccccc2)c2ccccc2)nn1,-1,/,1,/,/,/
CNC(CC(C)C)C(=O)NC1C(=O)NC(CC(N)=O)C(=O)NC2C(=O)NC3C(=O)NC(C(=O)NC(C(=O)O)c4cc(O)cc(O)c4-c4cc3ccc4O)C(O)c3ccc(c(Cl)c3)Oc3cc2cc(c3OC2OC(CO)C(O)C(O)C2OC2CC(C)(N)C(O)C(C)O2)Oc2ccc(cc2Cl)C1O (stereo not drawn),2,8,0,-2,0,/
OCCNC(=S)NCCc1ccccc1,2,-10,3,-2,0,20
O=C(c1ccccc1)c1coc2c1C(=O)c1ccccc1C2=O,-1,-33,7,0,5,11
O=c1c2cc3cc(Cl)ccc3nc2ncn1N1CCCCC1,-1,/,-11,/,/,/
O=C(Nc1cccc(C(=O)Nc2ccccc2C(=O)O)c1)c1cccc(Cl)c1,1,12,-6,14*,0,/
Cc1ccc(NC(=O)CN(c2ccc(Cl)cc2)S(=O)(=O)c2cc([N+](=O)[O-])ccc2Cl)cc1,0,-5,-1,-3,0,-31
Cc1ccccc1N=C1N=C(N)c2ccccc21,-5,60*,2,3,0,31
O=C(C1CCC1)N1CCc2cc(S(=O)(=O)N3CCCC3)ccc21,0,/,6,/,/,/
CCc1ccc(S(=O)(=O)N2c3ccc(C)cc3C3CN(C)CCC32)cc1 (stereo not drawn),-4,21,-3,0,0,/
NC(=O)[C@H]1CC2(CC(c3cccc(NC(=O)CC(c4ccccc4)c4ccccc4)c3)=NO2)CN1C(=O)CC(c1ccccc1)c1ccccc1 (stereo partly drawn),1,-3,2,17*,0,/
CC(C)C(=O)Nc1cccc(C(=O)OCC(=O)c2ccc(Cl)cc2Cl)c1,59*,5,-5,-4,0,-1
Cc1ccc(C(=O)Nc2cccc(NC(=O)c3ccc(C)c([N+](=O)[O-])c3)n2)cc1[N+](=O)[O-],9,0,1,14*,0,-8
Cc1ccsc1/C=C/C1=Cc2c(sc(NC(=O)CSc3n[nH]c(N)n3)c2C#N)C(C)(C)C1,-16,-5,-5,10*,-1,12
COc1ccc(NC(=O)c2cccnc2NCCc2ccccc2)cc1,1,5,-3,18*,0,1
COC(=O)c1cc(S(=O)(=O)N2CCN(c3ccc(F)cc3)CC2)c[nH]1,-5,34,-3,2,0,25
COC(=O)[C@]1(C)N[C@H](CN(C)C(=O)Nc2ccc(OC)cc2)[C@@H]2C(=O)N(C)C(=O)[C@@H]21,5,-53,-3,13*,0,/
O=C(COC(=O)C1CCN(c2ccc(C(F)(F)F)cn2)CC1)Nc1cccc(F)c1,0,0,-8,12*,0,/
COc1cc(C(C2C(=O)CC(C)(C)CC2=O)C2C(=O)CC(C)(C)CC2=O)ccc1O,6,1,1,-1,0,/
O=C(CCN1CCCCCC1)Nc1ccc(F)c(F)c1,2,-3,-2,673*,0,/
O=C(Nc1nc(-c2cccnc2)cs1)c1ccc([N+](=O)[O-])cc1,-9,16,-4,-3,0,12
O=C(/C=C/c1ccco1)NC(=S)Nc1nc(-c2ccc3ccccc3c2)cs1,-2,-13,-6,33*,-1,0
COc1ccc(C)cc1NC(=O)NC1CC(=O)N(c2ccc3c(c2)OCCO3)C1 (stereo not drawn),1,/,-4,/,-1,/
Cc1oc(CC(C)C)cc1C(=O)Nc1cccc2ccccc12,9,4,-9,25*,2,/
SMILES,GC-A act,JMJD2C inh,GC-B act,GRIN3A LBD mod,aDG glyco act,Hep lipid drop
C(=N/n1c2ccccc2c2ccccc21)/c1ccco1,-10,-1,-4,-6,0,-1
Oc1ccc(/C=N/Nc2ccnc3cc(Cl)ccc23)c(O)c1O,-8,13,-5,18*,0,-1
Nc1c(C(=O)Nc2ccccc2F)sc2nc(-c3ccco3)ccc12,14,-16,-4,3,0,/
Cn1cc(S(=O)(=O)N2CCc3ccccc32)cc1C(=O)NC(C)(C)C,-31,14,-21,-1,1,-45
COc1ccc(NC(=S)NNC(=S)Nc2cccc(C(F)(F)F)c2)cc1,-6,-7,-8,34*,1,-8
COc1ccc(-c2csc(-c3cccnc3)n2)cc1C,3,1,-1,1,0,12
Cc1cc(C(=O)N/N=C/c2ccc(-c3cccc(Cl)c3)o2)n[nH]1,-3,-14,-1,16*,0,19
O=C(NCCCN1CCOCC1)c1ccc(Sc2cccc(Cl)c2)c([N+](=O)[O-])c1,16,-3,13,19*,0,-14
CCOc1ccc(-c2[nH]ncc2-c2ccccc2)c(O)c1,-4,8,-5,-1,1,17
Oc1ccc(Cl)cc1-c1cc(-c2ccccc2)n[nH]1,2,-3,-4,25*,0,-2
CC(C)[C@H](N)C(=O)N[C@@H](Cc1ccccc1)C(=O)N1CCC2CCN(S(=O)(=O)c3ccccc3)CC21 (stereo partly drawn),1,/,-1,/,/,/
CNC(=O)c1cc(S(=O)(=O)Nc2ccc(C)cc2C)ccc1C,-3,-32,6,14*,0,1
Cc1ccccc1NC(=O)Nc1cccs1,2,-16,7,-13,0,-10
COc1ccc(NC(=O)c2ccc(NCCCN3CCOCC3)c([N+](=O)[O-])c2)cc1,4,9,-3,14*,1,-13
O=C(/C=C/c1ccccc1)Nc1cccnc1,2,-8,2,30*,0,7
Cc1ccc(OCC(C)CN2CCC(C(O)(c3ccccc3)c3ccccc3)CC2)cc1 (stereo not drawn),-14,/,-5,/,/,/
COC(=O)[C@]12C[C@H](CC(=O)N3CCCCC3)C(=O)N(Cc3ccccc3)C1=C[C@H](COCc1ccccc1)O[C@@H]2C,5,/,3,/,/,/
CC(=O)c1c[nH]c(C(=O)NCc2ccccc2Cl)c1,-2,-33,5,-2,0,/
COc1ccc(-c2nn(-c3ccccc3)cc2/C=N/NC(N)=S)cc1OC,-9,13,-7,19*,0,-62
CC(C)C(=O)NCCc1c[nH]c2ccccc12,2,4,6,5,0,2
O=C(Nc1ccc(-c2nc3ccccc3[nH]2)cc1)c1ccc(N2C(=O)CCC2=O)cc1,4,14,0,24*,0,-12
COc1c(Cl)cc(Cl)cc1/C=C/C(=O)c1ccc(NC(=O)c2cccs2)cc1,2,31,-3,30*,-1,20
COc1ccc(-c2csc(NC(=O)CSc3ccc(Br)cc3)n2)c(OC)c1,-1,1,-7,12*,0,-25

# Compound activity: PubChem, several laboratories
